# Screening results from PubChem BioAssay.
# PMI act satM6P = human PMI activators, high substrate, primary screen, biochemical, fluorescence intensity, near-saturating mannose 6-phosphate | activation factor at 20 µM | Mannose-6-phosphate isomerase (Homo sapiens), P34949 | AID 1216, 2008 | actives 0.34% (n = 190,000) | coupled PMI enzyme assay, resazurin fluorescence, 20 min; active compounds read high; 1 = untreated enzyme, 0 = substrate-free blank;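 active means activation factor of 2 or more at 20 µM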
# Target sequence (P34949 whole entry, looked up): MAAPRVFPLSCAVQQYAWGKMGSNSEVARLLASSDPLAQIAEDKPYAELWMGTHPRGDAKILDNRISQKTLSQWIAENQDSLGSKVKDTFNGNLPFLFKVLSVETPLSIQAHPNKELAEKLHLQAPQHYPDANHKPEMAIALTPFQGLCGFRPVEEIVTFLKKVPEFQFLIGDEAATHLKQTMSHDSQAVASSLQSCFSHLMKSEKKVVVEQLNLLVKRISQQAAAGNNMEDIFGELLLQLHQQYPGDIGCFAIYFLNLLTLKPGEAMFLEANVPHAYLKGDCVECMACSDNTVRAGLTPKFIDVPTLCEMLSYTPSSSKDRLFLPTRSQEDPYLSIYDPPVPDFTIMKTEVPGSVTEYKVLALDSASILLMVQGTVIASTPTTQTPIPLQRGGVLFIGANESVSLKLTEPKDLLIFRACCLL
#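 Test system – human PMI in coupled enzyme assay · Timing – 20 min incubation at room temperature · Detection – Diaphorase-driven resazurin-to-resorufin fluorescence, excitation 544, emission 590 nm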
# Diaph act CS = compounds boosting diaphorase resazurin reduction – biochemical, uHTS, resorufin fluorescence, counter-screen for diaphorase-coupled primary assays, primary screen; Diaphorase/resazurin coupled assay, 16 min; active compounds read high; 1 = vehicle wells, 0 = NADH-free wells; activation factor at 20 µM; actives 0.005% (n = 190,000); AID 1229, 2008;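 active means diaphorase activity raised at least twofold by the compound at 20 µM; inactive means activation factor below 2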
#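 Material: Clostridium kluyveri diaphorase, purified enzyme; Quantity: enzyme 0.07 U/mL final; Medium: HEPES pH 7.4 buffer with MgCl2 and Tween 20; Dosing: single compound dose of 20 µM, 1% DMSO final; Schedule: 16 min reaction at room temperature; Measured by: red resorufin fluorescence at 544/590 nm excitation/emission.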
# L major viab = Leishmania major promastigote growth inhibition, primary screen; Leishmania major promastigotes, resazurin fluorescence viability; actives 9% (n = 200,000); AID 1063, 2008; inhibition, % at 10 µM; in the data active means inhibition above about 50%;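 further: promastigotes grown with compound for 44 hours at 28 °C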
# WT yeast gro inh = growth inhibition of WT strain, primary screen, mitochondrial fusion inhibitor project, WT and mutant strains, chemical genetic; mitochondrial fusion phenotypic screen; inhibition, % at 10 µM; actives 2.1% (n = 190,000); in the data active means inhibition above about 58%; tested in S. cerevisiae
# PMI activator = activators of human PMI, primary screen, biochemical, fluorescence intensity, near-Km mannose 6-phosphate | activation factor at 20 µM | purified human PMI, coupled resazurin fluorescence, 20 min; active compounds read high; 1 = vehicle control, 0 substrate-free wells | Mannose-6-phosphate isomerase (Homo sapiens), P34949 | actives 0.005% (n = 190,000);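 active means activation factor of 2 or more at 20 µM, relative to plate controls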
# Active calls of the source: *. Hits are enriched below; roughly 10% of the tested compounds scored in any of these assays.
SMILES,PMI act satM6P,Diaph act CS,L major viab,WT yeast gro inh,PMI activator
N#CCCN(C(=O)COc1ccc(Cl)cc1Cl)c1ccccc1,1,0.9,-3,-13,1
COc1cccc2c1OC[C@@H](CO)[C@H]2N(C)C(=O)Nc1ccc(Cl)cc1Cl,1,0.9,-10,2,1
COc1ccccc1N1CCN(CCCOc2ccc(F)cc2)CC1,1.1,1,9,23,1
Cc1ccc(C(=O)CC(=O)COc2ccc(Cl)cc2C)cc1,1.2,1,91*,4,1.1
CC(C)(C)[C@@H]1C=C(C(=O)NCc2ccccc2)O[C@H](OCc2ccc(CO)cc2)C1,0.5,0.7,97*,-30,0.8
COCCCn1c(SCC(=O)NCc2ccco2)nc2sc3c(c2c1=O)CCC3,0.9,0.7,51*,-7,0.9
Cc1cc(Cl)ccc1OCc1n[nH]c(=S)n1C1CCCCC1,0.8,0.7,-2,94*,0.7
NC(=O)c1ccccc1NC(=O)Nc1cccc(Cl)c1Cl,0.8,0.8,65*,9,0.9
Cc1ccc(-n2c(SCC(=O)NC3CCS(=O)(=O)C3)nc3ccccc3c2=O)cc1 (centres undefined),1.1,0.9,0,4,1.1
Cc1csc(NC(=O)c2ccc(S(=O)(=O)N(C)c3ccccc3)cc2)n1,0.9,0.8,98*,7,0.9
COc1ccc(C=O)cc1COc1ccc([N+](=O)[O-])c(C)c1,1,1,37,11,1
Cc1c(NC(=O)CN2C(=O)NC(C)(c3ccccc3)C2=O)c(=O)n(-c2ccccc2)n1C (centres undefined),1.1,1,-3,1,1
CCOC(=O)C1(CCCc2ccccc2)CCN(C2CCSCC2)CC1,1.1,0.8,85*,39,1
Cc1ccc(NC(=O)CSc2ccc3nnc(CCNC(=O)c4ccccc4)n3n2)c(C)c1,1,0.9,-5,-7,1
CC1=CC(C)(C)N(S(=O)(=O)c2ccc(C)cc2)c2ccccc21,0.9,0.8,100*,46,0.9
O=C(NCCc1ccc(Cl)cc1)c1ncn[nH]1,0.9,1.1,-4,91*,1
C/C(=N\NC(=O)c1cccc(C)c1)c1cccc(NC(=O)c2ccco2)c1,0.9,0.9,83*,-11,0.9
COCCn1c(SCc2nnc(-c3ccccc3)o2)nc2sc3c(c2c1=O)CCC3,0.9,0.7,-1,97*,0.9
C=CCNC(=S)Nc1ccc(OC)c(S(=O)(=O)N2CCOCC2)c1,1.1,0.9,-2,-12,1
Cc1ccccc1NC(=S)N(Cc1cccnc1)Cc1ccccc1Cl,1,0.9,92*,6,1
Cc1ccccc1N1CCN(C(=O)CCN2C(=O)c3ccccc3C2=O)CC1,1.1,0.9,-10,-4,1
CN1CCN(C(=O)CSc2nc(-c3cccs3)cc(-c3cccs3)c2C#N)CC1,0.8,0.7,66*,-3,1
O=C(C1CCN(S(=O)(=O)c2cccc3cccnc23)CC1)N1CCN(c2ccccn2)CC1,0.9,0.8,-2,13,1
O=C(N/N=C/c1ccccn1)c1ccc(N/N=C/c2ccccn2)cc1,1.4,1,-12,0,1.5
COC(=O)CNC(=O)COC(=O)Cc1ccc(Cl)cc1,1.1,0.9,-5,6,1.2
O=C1CC(c2ccco2)Cc2nc(N3CCN(Cc4ccc5c(c4)OCO5)CC3)ncc21 (centres undefined),1,1,75*,2,1
O=C(COC(=O)C1(c2ccc(Cl)cc2)CCCC1)N1CCc2ccccc21,0.9,0.8,2,2,0.9
OCC1(CCc2ccccc2)CCN(Cc2cccn2-c2cccnc2)CC1,1,0.9,61*,5,1
